ChEMBL document CHEMBL1141650, “Antitumor polycyclic acridines. 20. Search for DNA quadruplex binding selectivity in a series of 8,13-dimethylquino[4,3,2-kl]acridinium salts: telomere-targeted agents” (J Med Chem, 2008)

Columns and labels:
[1] = Growth inhibition of human NCI60 cells after 2 days; format: functional
[2] = Inhibition of telomerase by TRAP assay
[3] = organism: Homo sapiens; assay: Binding affinity to quadruplex human telomeric sequence d[AG3(TTAGGG3) by fluorescence titration method
Procedure, shortened: (§1)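 Fluorescence titration, read as ligand fluorescence quenching on DNA binding. Quadruplex was d[AG3(TTAGGG)3] and duplex ST-DNA. K came from a model fit to the titration data, and the ratio was taken as quadruplex K over duplex K.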

[4] = tested on: Salmonidae; assay: Binding affinity to salmon testis duplex genomic DNA by fluorescence titration method; procedure, shortened: as §1
[5] = Ratio of binding constant K for G-quadruplex human telomeric sequence d[AG3(TTAGGG3) to binding constant K for salmon testis duplex genomic DNA by fluorescence titration method; procedure, shortened: as §1
[6] = organism: Homo sapiens; assay: Binding affinity to quadruplex human telomeric sequence d[AG3(TTAGGG3) by surface plasmon resonance method
Procedure, shortened: (§2)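 SPR in 10 mM HEPES pH 7.4 with 200 mM KCl, 3 mM EDTA, 0.005% surfactant P20. Quadruplex was human telomeric d[AG3(TTAGGG)3] and duplex the alternating GC eight base pair hairpin d[(CG)8]. Equilibrium binding constants K were determined, and the ratio taken as quadruplex K over duplex K.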

[7] = Binding affinity to duplex DNA d[(CG)8] by surface plasmon resonance method; procedure, shortened: as §2
[8] = Ratio of binding constant K for G-quadruplex human telomeric sequence d[AG3(TTAGGG3) to binding constant K for duplex DNA d[(CG)8] by surface plasmon resonance method; procedure, shortened: as §2
[9] = Stability of F21T DNA quadruplex sequence d[G3(T2AG3)3] assessed as thermal denaturation by FRET analysis
Procedure, shortened: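 FRET melting of F21T, d[G3(T2AG3)3] labelled with 5′ fluorescein and 3′ tamra, with compound at 1 µM. Lithium chloride buffer held sodium at 10 mM. Tm was taken where normalized fluorescence equalled 0.5, and ∆Tm as the ligand-induced change.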

[10] = organism: Homo sapiens; assay: Stabilization of G-quadruplex in human cmyc Pu27 DNA sequence assessed as decrease in full length product at less than 1 uM by Taq polymerase arrest assay relative to G-quadruplex arrest; set-up: scale not given: the % may be the effect or the level left
Procedure, shortened: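 Taq polymerase arrest: the quadruplex-forming sequence sat in a cassette template, and a radiolabeled primer was extended by the polymerase. Full-length (77-mer) and arrest product bands were quantified and their ratio plotted against drug concentration. IC50 was the concentration giving 50% decrease in full-length product relative to arrest products.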

[11] = Selectivity index, ratio of GI50 for human NCI60 cells to IC50 for telomerase by TRAP assay; format: functional
[12] = tested on: Salmonidae; assay: Increase in melting temperature of salmon testis DNA
[13] = tested on: Salmonidae; assay: Binding affinity to salmon testis DNA by UV titration
Procedure, shortened: (§3)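 UV absorbance titration following the bathochromic shift on duplex binding. Data were fitted to one binding mode or to two (strong Ks and weak Kw) modes.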

[14] = Binding affinity to poly[dA].poly[dT] by UV titration; procedure, shortened: as §3
[15] = Binding affinity to poly[dA-dT]2 by UV titration; procedure, shortened: as §3
[16] = Binding affinity to poly[dG].poly[dC] by UV titration; procedure, shortened: as §3
[17] = Binding affinity to poly[dG-dC]2 by UV titration; procedure, shortened: as §3

SMILES	GI50 ([1]; Homo sapiens, NCI60, 48 h)	IC50 [2]	K [3]	K [4]	Ratio [5]	ΔTm [9]	Selectivity index [11]	also measured
COc1cc2c3c([n+](C)c4ccccc4c3c1)-c1ccc(Cl)cc1N2C	750 nM	–	–	–	–	–	–	–
CN1c2ccccc2-c2c3c1cccc3c1cc(/C=C/C(=O)N3CCOCC3)ccc1[n+]2C	67600 nM	370 nM	3.2 10^5/M	0.31 10^5/M	10.3	4.5 °C	–	K [6]: 71 10^5/M; K [7]: 25 10^5/M; Ratio [8]: 2.8; Activity [10]: 50%
CN1c2ccccc2-c2c3c1cccc3c1cc(Cl)ccc1[n+]2C.[I-]	3160 nM	260 nM	6.7 10^5/M	1.1 10^5/M	6	5 °C	12	–
Cc1cc2c3c([n+](C)c4ccc(F)cc4c3c1)-c1cc(F)ccc1N2C	–	330 nM	2.7 10^5/M	0.56 10^5/M	4.8	8 °C	–	Tm [12]: 10.8 °C; K [6]: 110 10^5/M; K [7]: 3.4 10^5/M; Ratio [8]: 32.3; K [13]: 2 10^5/M; K [14]: 8 10^4/M; K [15]: 6 10^5/M; K [16]: 1 10^6/M; K [17]: 6 10^6/M; Activity [10]: 50%
COS(=O)(=O)[O-].Cc1ccc2c(c1)-c1c3c(cc(C)cc3c3cc(C)ccc3[n+]1C)N2C	–	250 nM	–	2.4 10^5/M	–	7 °C	1.6	K [6]: 74 10^5/M; K [7]: 5.4 10^5/M; Ratio [8]: 13.7; K [13]: 8 10^6/M; K [14]: 4 10^6/M; K [15]: 4 10^5/M; K [16]: 1 10^6/M; K [17]: 1.2 10^6/M; Activity [10]: 50%
CNc1ccc2c3cccc4c3c([n+](C)c2c1)-c1ccccc1N4C	460 nM	–	–	–	–	–	–	–
COc1cc2c3c([n+](C)c4ccc(Cl)cc4c3c1)-c1ccccc1N2C.[I-]	740 nM	280 nM	6.4 10^5/M	2.2 10^5/M	2.9	9 °C	2.6	–
CC(=O)Nc1ccc2c(c1)c1cccc3c1c([n+]2C)-c1ccccc1N3C.[I-]	81300 nM	410 nM	3.1 10^5/M	0.53 10^5/M	5.8	–	195	K [6]: 250 10^5/M; K [7]: 4.4 10^5/M; Ratio [8]: 57
COS(=O)(=O)[O-].Cc1cc2c3c([n+](C)c4ccccc4c3c1)-c1ccccc1N2C	1290 nM	740 nM	–	–	–	2 °C	1.7	–
CN(C)c1ccc2c3cccc4c3c([n+](C)c2c1)-c1ccccc1N4C	280 nM	–	–	–	–	3.8 °C	–	–
COc1cc2c3c([n+](C)c4ccccc4c3c1)-c1ccc(/C=C/C(=O)N3CCOCC3)cc1N2C (stereo in doubt; 9t)	–	–	–	–	–	–	–	GI50 [1]: > 100000 nM
COC(=O)CCCCC(=O)Nc1ccc2c3cccc4c3c([n+](C)c2c1)-c1ccccc1N4C.[I-]	6020 nM	210 nM	10 10^5/M	0.68 10^5/M	14.7	–	27	–
CN1c2ccccc2-c2c3c1cccc3c1ccc(NC(=O)c3ccccc3)cc1[n+]2C	6610 nM	–	–	–	–	–	–	–
CCN1c2ccccc2-c2c3c1cc(C)cc3c1ccccc1[n+]2CC.[I-]	1100 nM	2000 nM	–	–	–	0 °C	0.6	–
CN1c2ccccc2-c2c3c1cccc3c1ccc(NC(=O)C(C)(C)C)cc1[n+]2C.[I-]	3300 nM	230 nM	11 10^5/M	1.2 10^5/M	9.2	–	14	–
CCOC(=O)Nc1ccc2c3cccc4c3c([n+](C)c2c1)-c1ccccc1N4C	660 nM	–	–	–	–	–	–	–
CN1c2ccccc2-c2c3c1cccc3c1ccc(N(C)S(=O)(=O)c3ccc(F)cc3)cc1[n+]2C.[I-]	10000 nM	730 nM	1.9 10^5/M	0.83 10^5/M	2.3	–	14	K [6]: 48 10^5/M; K [7]: 17 10^5/M; Ratio [8]: 2.8

SMILES	GI50 ([1]; Homo sapiens, NCI60, 48 h)	IC50 [2]	K [3]	K [4]	Ratio [5]	ΔTm [9]	Selectivity index [11]	also measured
c1ccc2c(c1)Nc1cccc3cc4[n+](c-2c13)CCC4	90 nM	–	–	–	–	–	–	–
CC(=O)Nc1ccc2c3cccc4c3c([n+](C)c2c1)-c1ccccc1N4C.[I-]	–	380 nM	3.7 10^5/M	0.63 10^5/M	5.9	10 °C	32	K [6]: 240 10^5/M; K [7]: 3.8 10^5/M; Ratio [8]: 63; Activity [10]: 50%
CCCCCCCCCCCC(=O)Nc1ccc2c3cccc4c3c([n+](C)c2c1)-c1ccccc1N4C	540 nM	–	–	–	–	–	–	–
CCCCC(=O)Nc1ccc2c3cccc4c3c([n+](C)c2c1)-c1ccccc1N4C	1000 nM	–	–	–	–	–	–	–
CN1c2ccccc2-c2c3c1cccc3c1ccccc1[n+]2C.[I-]	7580 nM	1550 nM	0.91 10^5/M	0.71 10^5/M	1.3	2.8 °C	4.8	–
CN1c2ccccc2-c2c3c1cccc3c1ccc(NC(=O)C(F)(F)F)cc1[n+]2C.[I-]	2200 nM	310 nM	6 10^5/M	0.7 10^5/M	8.6	–	7	K [6]: 130 10^5/M; K [7]: 3.8 10^5/M; Ratio [8]: 34.2
CN1c2ccccc2-c2c3c1cc(/C=C/C(=O)N1CCOCC1)cc3c1cc(Cl)ccc1[n+]2C	12300 nM	–	–	–	–	–	–	–
CN1c2ccccc2-c2c3c1cccc3c1ccc(N)cc1[n+]2C.[I-]	3550 nM	1860 nM	–	–	–	–	1.9	–
COC(=O)/C=C/c1ccc2c(c1)N(C)c1cc(OC)cc3c1c-2[n+](C)c1ccccc31	4570 nM	–	–	–	–	–	–	–
c1cc2c3c(c1)-c1cccc4nc5ccccc5c(c14)N3CC2	60 nM	–	–	–	–	–	–	–
COc1cc2c3c([n+](C)c4ccccc4c3c1)-c1ccc(/C=C/C(=O)N3CCOCC3)cc1N2C (stereo in doubt; 9r)	–	–	–	–	–	–	–	GI50 [1]: 43600 nM
CN1c2ccccc2-c2cccc3nc4ccccc4c1c23	320 nM	–	–	–	–	–	–	–
Cc1cc2c3c([n+](C)c4ccc(Cl)cc4c3c1)-c1cc(Cl)ccc1N2C	4710 nM	–	–	–	–	–	–	–
COc1cc(NS(C)(=O)=O)ccc1Nc1c2ccccc2nc2ccccc12	–	–	–	–	–	0 °C	–	–
Nc1ccc2c(c1)Nc1c3ccccc3nc3cccc-2c13	1480 nM	–	–	–	–	–	–	–
CC(=O)OCCCc1cc2c3c([n+](C)c4ccc(CCCOC(C)=O)cc4c3c1)-c1ccccc1N2C	–	–	1.6 10^5/M	0.94 10^5/M	1.7	0.5 °C	–	K [6]: 2.4 10^5/M; K [7]: 1.7 10^5/M; Ratio [8]: 1.4
